Measurements from article PMC2581794 (Bioorganic & medicinal chemistry, 2008).

Columns and labels:
Lck = Lck (Homo sapiens, UniProt P06239); test: Photoaffinity-labeling; assay type: biochemical; conditions: for photolabeling of Lck in the presence of an ATP-competitive inhibitor of Lck: Figure S2, competition with ATP-competitive Lck inhibitor; for photolabeling efficiency of Lck (in words): compared with compound 1
Summary of the method: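 Commercial Lck photolabelled with biotin-tagged benzophenone ligands at 0, 3, 9, 18, 36, 90 and 180 µM. Western blot on PVDF: after blocking, streptavidin-HRP (1:10,000 in 3% non-fat milk/TBS-T) and ECL-Plus chemiluminescence. Bands quantified with background subtracted as 0%; 100% = maximal band of reference photoligand at 180 µM. EC50 from sigmoidal fit of triplicates (n = 3), with 95% CI.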

[1] = Decomposition of free photoligands under UV light; assay type: physicochemical; conditions: UV-A lamp λmax 350 nm, up to 30 min, HPLC
Summary of the method: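 Each probe at 30 µM in buffer was held on ice about 5 cm below six 15 W blacklight lamps (λmax 350 nm). Aliquots taken at 0, 10 and 30 min were analysed by RP-HPLC with UV detection at 280 nm. Intact probe concentration was estimated from chromatogram peak areas.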

Chain of Lck (P06239 whole entry): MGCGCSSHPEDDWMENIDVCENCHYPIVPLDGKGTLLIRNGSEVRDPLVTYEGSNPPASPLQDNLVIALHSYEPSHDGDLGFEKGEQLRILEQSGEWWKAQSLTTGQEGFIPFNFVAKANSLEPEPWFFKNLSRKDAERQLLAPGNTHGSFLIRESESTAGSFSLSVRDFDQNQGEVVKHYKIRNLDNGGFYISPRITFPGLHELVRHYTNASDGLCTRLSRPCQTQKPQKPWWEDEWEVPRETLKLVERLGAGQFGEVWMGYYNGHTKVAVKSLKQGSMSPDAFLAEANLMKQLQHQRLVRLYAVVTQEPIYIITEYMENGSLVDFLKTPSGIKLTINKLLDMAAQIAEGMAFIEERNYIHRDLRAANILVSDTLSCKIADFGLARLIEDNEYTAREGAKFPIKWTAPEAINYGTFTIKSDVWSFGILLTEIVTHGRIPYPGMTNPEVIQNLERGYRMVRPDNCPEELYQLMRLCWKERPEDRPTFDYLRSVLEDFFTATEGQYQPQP

## Nc1ncnc2c1ncn2CC(=O)N(CCNC(=O)CNC(=O)[C@H](Cc1ccc(C(=O)c2ccccc2)cc1)NC(=O)CCCNC(=O)CCCC[C@@H]1SC[C@@H]2NC(=O)N[C@@H]21)CC(=O)NCC(=O)O [Compound 1]
Lck
  photolabeling of Lck in the presence of an ATP-competitive inhibitor of Lck: completely blocked

## Nc1ncnc2c1ncn2CC(=O)N(CCNC(=O)[C@@H](CO)NC(=O)[C@H](Cc1ccc(C(=O)c2ccccc2)cc1)NC(=O)CCCNC(=O)CCCC[C@@H]1SC[C@@H]2NC(=O)N[C@@H]21)CC(=O)NCC(=O)O [Compound 2]
Lck
  photolabeling of Lck in the presence of an ATP-competitive inhibitor of Lck: completely blocked
  photolabeling efficiency of Lck (in words): comparable to that of 1

## Nc1ncnc2c1ncn2CC(=O)N(CCNC(=O)[C@@H](CCC(=O)O)NC(=O)[C@H](Cc1ccc(C(=O)c2ccccc2)cc1)NC(=O)CCCNC(=O)CCCC[C@@H]1SC[C@@H]2NC(=O)N[C@@H]21)CC(=O)NCC(=O)O [Compound 3]
Lck
  photolabeling of Lck in the presence of an ATP-competitive inhibitor of Lck: completely blocked
  photolabeling efficiency of Lck (in words): comparable to that of 1

## Nc1ncnc2c1ncn2CC(=O)N(CCNC(=O)[C@H]1CCCN1C(=O)[C@H](Cc1ccc(C(=O)c2ccccc2)cc1)NC(=O)CCCNC(=O)CCCC[C@@H]1SC[C@@H]2NC(=O)N[C@@H]21)CC(=O)NCC(=O)O [Compound 4]
[1]
  decomposition of free ligand under UV (in words): almost identical to that of 1

## Nc1ncnc2c1ncn2CC(=O)N(CCNC(=O)CCCNC(=O)[C@H](Cc1ccc(C(=O)c2ccccc2)cc1)NC(=O)CCCNC(=O)CCCC[C@@H]1SC[C@@H]2NC(=O)N[C@@H]21)CC(=O)NCC(=O)O [Compound 6]
Lck
  photolabeling of Lck in the presence of an ATP-competitive inhibitor of Lck: completely blocked
